Measured values from publication PMC3516921 (ChemMedChem, 2012).
Converted amounts (≈) assume the structure as drawn. Read-outs that look alike come from different tables or passages of the source.

How the values were obtained:
[1] = biological target: human cannabinoid CB2 receptors (Homo sapiens, UniProt P34972); test: [35S]GTPγS binding assay on hCB2-CHO cell membranes; assay type: biochemical; settings: for Functional effect on [35S]GTPγS binding: hCB2-CHO cell membranes
human liver microsomes = test: CYP-dependent in vitro metabolism in human liver microsomes; assay type: in vitro ADME
[2] = system: formalin-induced nocifensive behaviour; test: Formalin test of acute peripheral and inflammatory pain; assay type: in vivo; settings: mice; for Effect on 2nd phase of formalin-induced nocifensive behaviour: 3 mg/kg ip, 15 min before formalin; for Effect of AM630 pre-treatment on the antinociceptive effect of the compound: compound 3 mg/kg ip + AM630 1 mg/kg ip 5 min before
Outline: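 Mice (n = 8–10 per group, randomly assigned) received test compound ip (1 or 3 mg/kg) or vehicle 15 min before formalin (1.25% in saline, 30 μl, dorsal hind paw). Where used, AM630 (1 mg/kg ip) was given 5 min before compound. A blinded observer timed lifting, favouring, licking, shaking and flinching in 5-min bins over 0–10 min (early phase) and 20–60 min (late phase). Analysis was one-way ANOVA with Tukey-Kramer.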

[3] = Experimental logP determined by HPLC; assay type: physicochemical; settings: RP-18 column; for chromatographic logP: reversed-phase HPLC; for logP Exp: HPLC, MeOH/H2O, extrapolated to zero organic solvent
[4] = biological target: human cannabinoid type 1 receptor (Homo sapiens, UniProt P21554); test: CB1 receptor competitive binding assay with [3H]CP-55,940
[5] = biological target: human cannabinoid type 2 receptor (Homo sapiens, UniProt P34972); test: CB2 receptor competitive binding assay with [3H]CP-55,940; settings: for S.I. (selectivity index for CB2, Ki(CB1)/Ki(CB2)): Ki(CB1)/Ki(CB2) ratio
CB2 receptor = CB2 receptor (Homo sapiens, UniProt P34972); test: On-line screening on immobilized CB1/CB2-OT column; assay type: binding; settings: 0.25 nM [3H]-Win-55,1212 marker, 10 nM compound
Kinetic solubility = assay type: physicochemical; settings: water with 5% DMSO, 18 h incubation
[6] = read-out: CB2 Ki, mean ± SD, at least three experiments in duplicate
[7] = read-out: CB1 Ki, mean ± SD, at least three experiments in duplicate
[8] = mean ± SD, at least three experiments in duplicate

Row | SMILES | S.I. (selectivity index for CB2, Ki(CB1)/Ki(CB2)) [5] | Ki [5, 6] [µM] | logP Exp [3] | Ki [4, 7] [µM] | also measured
1 | CCCCCn1cc(-c2cn(C34CC5CC(CC(C5)C3)C4)nn2)c(=O)c2cc(-c3ccco3)ccc21 [Compound 11, 1-(Adamantan-1-yl)-4-[6-(furan-2-yl)-1,4-dihydro-4-oxo-1-pentylquinolin-3-yl]-1H-1,2,3-triazole] | – | – | – | – | Emax [1]: -52%; Functional effect on [35S]GTPγS binding [1]: inverse agonist effects; Vmax (formation rate) (human liver microsomes; 0.5 mg microsomal protein, 60 min incubation): 0.16±0.01 nmol x min^−1 × mg^1 protein; CYP isoforms involved in metabolism (inhibition study) (human liver microsomes; human liver microsomes): CYP3A4 is the major isoform involved, while CYP1A and CYP2A are only partially implicated; Metabolite identified (human liver microsomes; human liver microsomes, HPLC-MS): side chain hydroxylated derivative 32 as its only metabolite; Effect on 2nd phase of formalin-induced nocifensive behaviour [2]: significant reduction; Effect of AM630 pre-treatment on the antinociceptive effect of the compound [2]: completely abolished; chromatographic logP [3]: 5.18; Ki [4]: > 10 µM
2 | CCCCCn1cc(-c2cn(C34CC5CC(CC(C5)C3)C4)nn2)c(=O)c2cc(-c3ccc(OC(C)C)cc3)ccc21 [Compound 5, 1-(Adamantan-1-yl)-4-[6-(4-(2-propyloxy)phenyl]-1,4-dihydro-4-oxo-1-pentylquinolin-3-yl]-1H-1,2,3-triazole] | > 6 | – | – | – | Ki [5]: 1.68 ± 0.0245 µM; chromatographic logP [3]: 7.78; Ki [4]: > 10 µM
3 | CCCCCCC(C)(C)c1ccc([C@@H]2C[C@H](O)CC[C@H]2CCCO)c(O)c1 [CP55940, (−)-cis-3-[2-hydroxy-4-(1,1-dimethylheptyl)phenyl]-trans-4-(3-hydroxypropyl)cyclohexanol, reference compound] | – | – | – | – | Emax [1]: 84.7%
4 | CCCCCn1cc(-c2cn(C34CC5CC(CC(C5)C3)C4)nn2)c(=O)c2cc(Br)ccc21 [Compound 8, 1-(Adamantan-1-yl)-4-(6-bromo-1,4-dihydro-4-oxo-1-pentylquinolin-3-yl)-1H-1,2,3-triazole] | – | – | – | – | Ki [5]: 0.0322 ± 0.0012 µM; chromatographic logP [3]: 5.83; Ki [4]: > 10 µM
5 | CCCCCn1cc(-c2nc(C34CC5CC(CC(C5)C3)C4)no2)c(=O)c2cc(-c3ccc(OC(C)C)cc3)ccc21 [Compound 7, 3-(Adamantan-1-yl)-5-[6-(4-(2-propyloxy)phenyl]-1,4-dihydro-4-oxo-1-pentylquinolin-3-yl]-1,2,4-oxadiadole] | – | > 10 | 7.71 | > 10 | Displacement of marker ligand from OT column (CB2 receptor): very little displacement
6 | CCCCCn1cc(-c2nc(C34CC5CC(CC(C5)C3)C4)no2)c(=O)c2cc(-c3ccco3)ccc21 [Compound 13, 3-(Adamantan-1-yl)-5-[6-(furan-2-yl)-1,4-dihydro-4-oxo-1-pentylquinolin-3-yl]-1H-1,2,4-oxadiadole] | 82 | 0.0004 ± 0.0001 | 6.38 | 0.033 ± 0.0006 | Solubility (Kinetic solubility): 7 µg/mL (≈ 14.5 µM)
7 | CCCCCOc1nc2ccccc2cc1-c1cn(C23CC4CC(CC(C4)C2)C3)nn1 [Compound 16, 1-(Adamantan-1-yl)-4-[2-(pentyloxy)quinoline]-1H-1,2,3-triazole] | 271 | 0.0126 ± 0.0043 | – | – | Ki ([4]; read-out: CB1 Ki): 3.415 ± 0.0098 µM
8 | CCCCCn1cc(-c2nnc(C34CC5CC(CC(C5)C3)C4)o2)c(=O)c2cc(-c3ccco3)ccc21 [Compound 12, 2-(Adamantan-1-yl)-5-[6-(furan-2-yl)-1,4-dihydro-4-oxo-1-pentylquinolin-3-yl]-1H-1,3,4-oxadiadole] | > 1543 | 0.0065 ± 0.0022 | 5.26 | > 10 | EC50 ([1]; [35S]GTPγS binding, 95% confidence limits in brackets): 0.0576 µM; Functional effect on [35S]GTPγS binding [1]: inverse agonist effects; Emax ([1]; percentage change in [35S]GTPγS binding, 95% confidence limits in brackets): −46.6% (−52.5 and −40.6%); Effect on 2nd phase of formalin-induced nocifensive behaviour [2]: significant reduction; Effect of AM630 pre-treatment on the antinociceptive effect of the compound [2]: did not induce any change; Solubility (Kinetic solubility): 128 µg/mL (≈ 265 µM)
9 | CCCCCn1cc(-c2nc(C34CC5CC(CC(C5)C3)C4)no2)c(=O)c2cc(Br)ccc21 [Compound 10, 3-(Adamantan-1-yl)-5-(6-bromo-1,4-dihydro-4-oxo-1-pentylquinolin-3-yl)-1,2,4-oxadiadole] | 76 | 0.0027 ± 0.0008 | 5.77 | 0.208 ± 0.0055 | –
10 | O=c1c(-c2cn(C34CC5CC(CC(C5)C3)C4)nn2)c[nH]c2ccc(-c3ccco3)cc12 [Compound 29, 3-(1-Adamantyl-1H-1,2,3-triazol-4-yl)-6-(furan-2-yl)quinolin-4(1H)-one] | – | > 10 | – | > 10 | CB2 Ki [5, 8]: no affinity; CB1 Ki [4, 8]: no affinity
11 | CCCCCn1cc(-c2nnc(C34CC5CC(CC(C5)C3)C4)o2)c(=O)c2cc(Br)ccc21 [Compound 9, 2-(Adamantan-1-yl)-5-(6-bromo-1,4-dihydro-4-oxo-1-pentylquinolin-3-yl)-1,3,4-oxadiadole] | > 40 | 0.25 ± 0.0086 | 5.15 | > 10 | –
12 | CC(O)CCCn1cc(-c2cn(C34CC5CC(CC(C5)C3)C4)nn2)c(=O)c2cc(-c3ccco3)ccc21 (stereo not shown) [Compound 32, 3-(1-Adamantyl-1H-1,2,3-triazol-4-yl)-6-(furan-2-yl)-1-(4-hydroxypentyl)quinolin-4(1H)-one] | > 52 | 0.19 ± 0.01 | – | > 10 | Loss of potency versus parent compound 11 ([5]; racemic form): 150 fold
13 | CCCCCn1c(=O)c(-c2cn(C34CC5CC(CC(C5)C3)C4)nn2)cc2ccccc21 [Compound 15, 1-(Adamantan-1-yl)-4-(1-pentylquinolin-2(1H)-one)-1H-1,2,3-triazole] | 29 | 0.0111 ± 0.0036 | – | 0.3219 ± 0.0021 | –
